Assay results taken from ChEMBL document CHEMBL4043302, “Lead Diversification at the Nanomole Scale Using Liver Microsomes and Quantitative Nuclear Magnetic Resonance Spectroscopy: Application to Phosphodiesterase 2 Inhibitors” (J Med Chem, 2018).
One block for each molecule: values may come before it.

How the values were obtained:
[1] = Intrinsic clearance in human hepatocytes assessed per million cells at 1 uM after 0.5 to 4 hrs by HPLC-HRMS method; format: ADME, cell-based, Hepatocyte; details: human hepatocytes, read-out: CLH
Method in brief: (§1)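 Compound at 1 µM was dried from d6-DMSO and redissolved in Williams E medium. Pooled human hepatocytes were added at 680000 cells/mL. Samples were quenched in water/CH3CN (2:1) with 2% formic acid and clozapine as internal standard, then analysed by HPLC-HRMS in positive-ion full scan. k came from the slope of ln peak-area ratio versus time; CLint = k / cell concentration. Non-specific binding was not measured.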

Liver [2] = assay: Drug metabolism in mouse liver microsomes assessed as 7-(5-(4-Chlorophenyl)-3-(hydroxymethyl)-1-methyl-1H-pyrazol-4-yl)-2,5-dimethylimidazo[5,1-f ][1,2,4]triazin-4(3H)-one formation at 20 uM after 1.5 hrs by UHPLC-UV-HRMS method; format: ADME, microsome
Method in brief: (§2)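 Preparative incubation: substrate 20 µM with liver microsomes (2 mg/mL) of the listed species in 0.1 M potassium phosphate, pH 7.5, with MgCl2 3.3 mM and NADPH 1.3 mM. Run at 37°C in a shaking water bath and stopped with an equal volume of CH3CN. Products were fractionated by HPLC and quantified by qNMR in d6-DMSO.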

Liver [3] = assay: Drug metabolism in mouse liver microsomes assessed as 7-(5-(4-Chlorophenyl)-1,3-dimethyl-1H-pyrazol-4-yl)-5-(hydroxymethyl)-2-methylimidazo[5,1-f ][1,2,4]triazin-4(3H)-one formation at 20 uM after 1.5 hrs by UHPLC-UV-HRMS method; format: ADME, microsome; method in brief: as §2
[4] = Apparent permeability across RRCK cells after 1.5 hrs; format: ADME, cell-based, Canis lupus familiaris, MDCKII-LE; details: dog, MDCK
Liver [5] = assay: Drug metabolism in human liver microsomes assessed as 5-(5-((2-Hydroxycyclopentyl)methyl)-4,5,6,7-tetrahydropyrazolo-[1,5-a]pyrazin-3-yl)-7-methylimidazo[5,1-f][1,2,4]triazin-4(3H)-one diastereomer 2 formation at 20 uM after 1.5 hrs by UHPLC-UV-HRMS method; format: ADME, microsome; method in brief: as §2
Liver [6] = assay: Drug metabolism in human liver microsomes assessed as 5-(5-((2-Hydroxycyclopentyl)methyl)-4,5,6,7-tetrahydropyrazolo-[1,5-a]pyrazin-3-yl)-7-methylimidazo[5,1-f][1,2,4]triazin-4(3H)-one diastereomer 1 formation at 20 uM after 1.5 hrs by UHPLC-UV-HRMS method; format: ADME, microsome; method in brief: as §2
[7] = Drug metabolism in cynomolgus monkey liver microsomes assessed as 5-(Difluoromethyl)-7-(3-(hydroxymethyl)-1-methyl-5-(4-(trifluoromethyl)phenyl)-1H-pyrazol-4-yl)-2-methylimidazo[5,1-f ]-[1,2,4]triazin-4(3H)-one formation at 20 uM after 1.5 hrs by UHPLC-UV-HRMS method; format: ADME, Macaca fascicularis, microsome; method in brief: as §2
[8] = Drug metabolism in cynomolgus monkey liver microsomes assessed as 5-(Difluoromethyl)-2-methyl-7-(3-methyl-5-(4-(trifluoromethyl)-phenyl)-1H-pyrazol-4-yl)imidazo[5,1-f ][1,2,4]triazin-4(3H)-one at 20 uM after 1.5 hrs by UHPLC-UV-HRMS method; format: ADME, Macaca fascicularis, microsome; method in brief: as §2
[9] = Metabolic stability in human hepatocytes at 1 uM after 0.5 to 4 hrs by HPLC-HRMS method; format: ADME, cell-based, Hepatocyte; method in brief: as §1
[10] = Drug metabolism in hamster liver microsomes assessed as 5-(Hydroxymethyl)-7-(5-(6-methoxypyridin-3-yl)-1,3-dimethyl-1H-pyrazol-4-yl)-2-methylimidazo[5,1-f ][1,2,4]triazin-4(3H)-one formation at 20 uM after 1.5 hrs by UHPLC-UV-HRMS method; format: ADME, microsome; details: cricetinae; method in brief: as §2
[11] = Drug metabolism in hamster liver microsomes assessed as 7-(5-(6-Hydroxypyridin-3-yl)-3-methyl-1H-pyrazol-4-yl)-2,5-dimethylimidazo[5,1-f ][1,2,4]triazin-4(3H)-one formation at 20 uM after 1.5 hrs by UHPLC-UV-HRMS method; format: ADME, microsome; details: cricetinae; method in brief: as §2
[12] = Drug metabolism in hamster liver microsomes assessed as 5-(Hydroxymethyl)-7-(5-(6-methoxypyridin-3-yl)-3-methyl-1Hpyrazol-4-yl)-2-methylimidazo[5,1-f ][1,2,4]triazin-4(3H)-one formation at 20 uM after 1.5 hrs by UHPLC-UV-HRMS method; format: ADME, microsome; details: cricetinae; method in brief: as §2
[13] = Drug metabolism in hamster liver microsomes assessed as 7-(5-(6-Methoxypyridin-3-yl)-3-methyl-1H-pyrazol-4-yl)-2,5-dimethylimidazo[5,1-f ][1,2,4]triazin-4(3H)-one formation at 20 uM after 1.5 hrs by UHPLC-UV-HRMS method; format: ADME, microsome; details: cricetinae; method in brief: as §2
[14] = Drug metabolism in rabbit liver microsomes assessed as 4-(2,5-Dimethyl-4-oxo-3,4-dihydroimidazo[5,1-f ][1,2,4]triazin-7-yl)-1-methyl-5-(3-methyl-4-(trifluoromethyl)phenyl)-1H-pyrazole-3-carboxylic acid formation at 20 uM after 1 hr by UHPLC-UV-HRMS method; format: ADME, Oryctolagus cuniculus, microsome; method in brief: as §2
[15] = Drug metabolism in rabbit liver microsomes assessed as 7-(3-(Hydroxymethyl)-5-(3-(hydroxymethyl)-4-(trifluoromethyl)-phenyl)-1-methyl-1H-pyrazol-4-yl)-2,5-dimethylimidazo[5,1-f ]-[1,2,4]triazin-4(3H)-one formation at 20 uM after 1 hr by UHPLC-UV-HRMS method; format: ADME, Oryctolagus cuniculus, microsome; method in brief: as §2
[16] = Drug metabolism in rabbit liver microsomes assessed as 5-(Hydroxymethyl)-7-(3-(hydroxymethyl)-1-methyl-5-(3-methyl-4-(trifluoromethyl)phenyl)-1H-pyrazol-4-yl)-2-methylimidazo[5,1-f ][1,2,4]triazin-4(3H)-one formation at 20 uM after 1 hr by UHPLC-UV-HRMS method; format: ADME, Oryctolagus cuniculus, microsome; method in brief: as §2
[17] = Drug metabolism in rabbit liver microsomes assessed as 7-(5-(3-(Hydroxymethyl)-4-(trifluoromethyl)phenyl)-1,3-dimethyl-1H-pyrazol-4-yl)-2,5-dimethylimidazo[5,1-f ][1,2,4]triazin-4(3H)-one formation at 20 uM after 1 hr by UHPLC-UV-HRMS method; format: ADME, Oryctolagus cuniculus, microsome; method in brief: as §2
[18] = Drug metabolism in rabbit liver microsomes assessed as 7-(1,3-Dimethyl-5-(3-methyl-4-(trifluoromethyl)phenyl)-1H-pyrazol-4-yl)-5-(hydroxymethyl)-2-methylimidazo[5,1-f ][1,2,4]triazin-4(3H)-one formation at 20 uM after 1 hr by UHPLC-UV-HRMS method; format: ADME, Oryctolagus cuniculus, microsome; method in brief: as §2
[19] = Drug metabolism in rabbit liver microsomes assessed as 5-(Hydroxymethyl)-7-(5-(3-(hydroxymethyl)-4-(trifluoromethyl)phenyl)-1,3-dimethyl-1H-pyrazol-4-yl)-2-methylimidazo[5,1-f ][1,2,4]triazin-4(3H)-one formation at 20 uM after 1 hr by UHPLC-UV-HRMS method; format: ADME, Oryctolagus cuniculus, microsome; method in brief: as §2
[20] = Drug metabolism in cynomolgus monkey liver microsomes assessed as 7-(1,3-Dimethyl-5-(5-(trifluoromethyl)pyridin-2-yl)-1H-pyrazol-4-yl)-5-(hydroxymethyl)-2-methylimidazo[5,1-f ][1,2,4]triazin-4(3H)-one formation at 20 uM after 1.2 hrs by UHPLC-UV-HRMS method; format: ADME, Macaca fascicularis, microsome; method in brief: as §2
[21] = Drug metabolism in cynomolgus monkey liver microsomes assessed as 7-(3-(Hydroxymethyl)-1-methyl-5-(5-(trifluoromethyl)pyridin-2-yl)-1H-pyrazol-4-yl)-2,5-dimethylimidazo[5,1-f ][1,2,4]triazin-4(3H)-one formation at 20 uM after 1.2 hrs by UHPLC-UV-HRMS method; format: ADME, Macaca fascicularis, microsome; method in brief: as §2
[22] = Drug metabolism in cynomolgus monkey liver microsomes assessed as 4-(2,5-Dimethyl-4-oxo-3,4-dihydroimidazo[5,1-f ][1,2,4]triazin-7-yl)-1-methyl-5-(5-(trifluoromethyl)pyridin-2-yl)-1H-pyrazole-3-carbaldehyde formation at 20 uM after 1.2 hrs by UHPLC-UV-HRMS method; format: ADME, Macaca fascicularis, microsome; method in brief: as §2
[23] = Drug metabolism in cynomolgus monkey liver microsomes assessed as 5-(Hydroxymethyl)-7-(3-(hydroxymethyl)-1-methyl-5-(5-(trifluoromethyl)pyridin-2-yl)-1H-pyrazol-4-yl)-2-methylimidazo-[5,1-f ][1,2,4]triazin-4(3H)-one formation at 20 uM after 1.2 hrs by UHPLC-UV-HRMS method; format: ADME, Macaca fascicularis, microsome; method in brief: as §2
[24] = Drug metabolism in hamster liver microsomes assessed as 7-(1,3-Dimethyl-5-(4-(trifluoromethyl)phenyl)-1H-pyrazol-4-yl)-5-(methoxymethyl)-2-methyl-4-oxo-3,4-dihydroimidazo[5,1-f ][1,2,4]-triazine 1-oxide formation at 20 uM after 1 hr by UHPLC-UV-HRMS method; format: ADME, microsome; details: cricetinae; method in brief: as §2
[25] = Drug metabolism in hamster liver microsomes assessed as 5-(Methoxymethyl)-2-methyl-7-(3-methyl-5-(4-(trifluoromethyl)-phenyl)-1H-pyrazol-4-yl)imidazo[5,1-f ][1,2,4]triazin-4(3H)-one formation at 20 uM after 1 hr by UHPLC-UV-HRMS method; format: ADME, microsome; details: cricetinae; method in brief: as §2
[26] = Drug metabolism in hamster liver microsomes assessed as 5-(Hydroxymethyl)-2-methyl-7-(3-methyl-5-(4-(trifluoromethyl)-phenyl)-1H-pyrazol-4-yl)imidazo[5,1-f ][1,2,4]triazin-4(3H)-one formation at 20 uM after 1 hr by UHPLC-UV-HRMS method; format: ADME, microsome; details: cricetinae; method in brief: as §2
[27] = Drug metabolism in hamster liver microsomes assessed as 7-(3-(Hydroxymethyl)-5-(4-(trifluoromethyl)phenyl)-1H-pyrazol-4-yl)-5-(methoxymethyl)-2-methylimidazo[5,1-f ][1,2,4]triazin-4(3H)-one formation at 20 uM after 1 hr by UHPLC-UV-HRMS method; format: ADME, microsome; details: cricetinae; method in brief: as §2
[28] = biological target: cGMP-dependent 3',5'-cyclic phosphodiesterase (Homo sapiens, UniProt O00408); assay: Inhibition of human PDE2A1 using 3',5'-[3H]cGMP as substrate after 30 mins by scintillation proximity assay
Liver [29] = assay: Drug level in human liver microsomes treated with 5-(5-(Cyclopentylmethyl)-4,5,6,7-tetrahydropyrazolo[1,5-a]-pyrazin-3-yl)-7-methylimidazo[5,1-f ][1,2,4]triazin-4(3H)-one at 20 uM after 1.5 hrs by UHPLC-UV-HRMS method; format: ADME, microsome; method in brief: as §2

cGMP-dependent 3',5'-cyclic phosphodiesterase, sequence (O00408 whole entry): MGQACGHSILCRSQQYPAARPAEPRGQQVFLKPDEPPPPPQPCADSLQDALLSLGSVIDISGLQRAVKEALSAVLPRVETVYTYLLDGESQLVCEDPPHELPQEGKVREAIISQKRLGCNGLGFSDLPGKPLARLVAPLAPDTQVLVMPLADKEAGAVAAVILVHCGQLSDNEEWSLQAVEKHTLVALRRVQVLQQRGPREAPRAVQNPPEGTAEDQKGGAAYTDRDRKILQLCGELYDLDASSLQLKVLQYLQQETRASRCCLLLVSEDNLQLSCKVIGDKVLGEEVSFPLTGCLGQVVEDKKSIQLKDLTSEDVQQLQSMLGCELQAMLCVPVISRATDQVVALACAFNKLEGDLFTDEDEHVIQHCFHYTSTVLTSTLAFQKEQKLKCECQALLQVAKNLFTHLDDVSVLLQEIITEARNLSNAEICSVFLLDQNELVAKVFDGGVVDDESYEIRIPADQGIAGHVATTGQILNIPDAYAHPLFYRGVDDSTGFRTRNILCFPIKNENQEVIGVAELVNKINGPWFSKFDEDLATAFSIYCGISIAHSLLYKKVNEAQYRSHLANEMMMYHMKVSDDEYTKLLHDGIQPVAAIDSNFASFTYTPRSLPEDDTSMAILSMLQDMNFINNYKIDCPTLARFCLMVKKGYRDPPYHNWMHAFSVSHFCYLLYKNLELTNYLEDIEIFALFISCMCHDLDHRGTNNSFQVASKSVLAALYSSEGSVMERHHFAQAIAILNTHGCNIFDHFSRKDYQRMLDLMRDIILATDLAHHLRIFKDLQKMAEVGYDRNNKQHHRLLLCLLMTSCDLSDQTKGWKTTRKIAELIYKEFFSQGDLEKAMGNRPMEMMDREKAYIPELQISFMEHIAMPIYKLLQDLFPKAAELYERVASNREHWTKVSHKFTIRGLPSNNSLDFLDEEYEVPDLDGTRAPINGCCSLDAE

- hepatocyte CLint at 1 µM [1]: 32 µL/min/1e6 cells
- Drug metabolism (Liver [2]): Metabolite_Detected
- Drug metabolism (Liver [3]): Metabolite_Detected
Structure (SMILES): Cc1nn2c(-c3c(C)nn(C)c3-c3ccc(Cl)cc3)nc(C)c2c(=O)[nH]1

- Papp at 1.5 h [4]: 24 ×10⁻⁶ cm/s
- hepatocyte CLint at 1 µM [1]: 16 µL/min/1e6 cells
- Drug metabolism (Liver [5]): Metabolite_Detected
- Drug metabolism (Liver [6]): Metabolite_Detected
Structure (SMILES): Cc1nc(-c2cnn3c2CN(CC2CCCC2)CC3)c2c(=O)[nH]cnn12

- Papp at 1.5 h [4]: 23 ×10⁻⁶ cm/s
- hepatocyte CLint at 1 µM [1]: 5.3 µL/min/1e6 cells
- Drug metabolism [7]: Metabolite_Detected
- Drug metabolism [8]: Metabolite_Detected
Structure (SMILES): Cc1nn2c(-c3c(C)nn(C)c3-c3ccc(C(F)(F)F)cc3)nc(C(F)F)c2c(=O)[nH]1

- Stability [9]: Stable
- Drug metabolism [10]: Metabolite_Detected
- Drug metabolism [11]: Metabolite_Detected
- Drug metabolism [12]: Metabolite_Detected
- Drug metabolism [13]: Metabolite_Detected
Structure (SMILES): COc1ccc(-c2c(-c3nc(C)c4c(=O)[nH]c(C)nn34)c(C)nn2C)cn1

- Papp at 1.5 h [4]: 28 ×10⁻⁶ cm/s
- hepatocyte CLint at 1 µM [1]: 19 µL/min/1e6 cells
- Drug metabolism [14]: Metabolite_Detected
- Drug metabolism [15]: Metabolite_Detected
- Drug metabolism [16]: Metabolite_Detected
- Drug metabolism [17]: Metabolite_Detected
- Drug metabolism [18]: Metabolite_Detected
- Drug metabolism [19]: Metabolite_Detected
Structure (SMILES): Cc1nn2c(-c3c(C)nn(C)c3-c3ccc(C(F)(F)F)c(C)c3)nc(C)c2c(=O)[nH]1

- Papp at 1.5 h [4]: 16 ×10⁻⁶ cm/s
- Drug metabolism [20]: Metabolite_Detected
- Drug metabolism [21]: Metabolite_Detected
- Stability [9]: Stable
- Drug metabolism [22]: Metabolite_Detected
- Drug metabolism [23]: Metabolite_Detected
Structure (SMILES): Cc1nn2c(-c3c(C)nn(C)c3-c3ccc(C(F)(F)F)cn3)nc(C)c2c(=O)[nH]1

- Papp at 1.5 h [4]: 13 ×10⁻⁶ cm/s
- Drug metabolism [24]: Metabolite_Detected
- hepatocyte CLint at 1 µM [1]: 4.7 µL/min/1e6 cells
- Drug metabolism [25]: Metabolite_Detected
- Drug metabolism [26]: Metabolite_Detected
- Drug metabolism [27]: Metabolite_Detected
Structure (SMILES): COCc1nc(-c2c(C)nn(C)c2-c2ccc(C(F)(F)F)cc2)n2nc(C)[nH]c(=O)c12

- Papp at 1.5 h [4]: 1.8 ×10⁻⁶ cm/s
- hepatocyte CLint at 1 µM [1]: 5.4 µL/min/1e6 cells
- IC50 [28]: > 2000 nM
- Drug metabolism (Liver [29]): Metabolite_Detected
Structure (SMILES): Cc1nc(-c2cnn3c2CN(CC2CCCC2O)CC3)c2c(=O)[nH]cnn12 (single isomer, unassigned; diastereomer 1)
